Assay results reported in ChEMBL document CHEMBL3352499, “One pot three components microwave assisted and conventional synthesis of new 3-(4-chloro-2-hydroxyphenyl)-2-(substituted) thiazolidin-4-one as antimicrobial agents” (Bioorg Med Chem Lett, 2014).
In brackets after ≈: the same amount, converted by molar mass.

Columns and labels:
[1] = tested on: Bacillus subtilis; test: Antimicrobial activity against Bacillus subtilis NCIM-2063 after 20 hrs by two fold serial macrodilution technique; format: functional; conditions: NCIM-2063, 20 h
Outline: (§1)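 Serial macrodilution in 96-well microtiter plates. Compounds were dissolved in saline (0.8% NaCl) containing 5% DMSO, and strains were incubated with a range of concentrations for 20 h at 37 °C on a rotary shaker (160 rpm). MIC was the lowest concentration without growth. Runs were in triplicate, with the mean taken. The negative control was 5% DMSO.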

[2] = tested on: Bacillus subtilis; test: Bactericidal activity against Bacillus subtilis NCIM-2063 after 72 hrs by two fold serial macrodilution technique; format: functional; conditions: NCIM-2063, 72 h
Outline: (§2)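 Serial subcultivation followed 72 h of exposure to compounds dissolved in saline containing 5% DMSO. MBC/MFC was the lowest concentration with no visible growth, taken as 99.5% killing of the original inoculum. Runs were in triplicate, with the mean reading used.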

[3] = tested on: Staphylococcus aureus; test: Antimicrobial activity against Staphylococcus aureus NCIM-2901 after 20 hrs by two fold serial macrodilution technique; format: functional; conditions: NCIM-2901, 20 h; outline: as §1
[4] = tested on: Staphylococcus aureus; test: Bactericidal activity against Staphylococcus aureus NCIM-2901 after 72 hrs by two fold serial macrodilution technique; format: functional; conditions: NCIM-2901, 72 h; outline: as §2
[5] = tested on: Escherichia coli; test: Antimicrobial activity against Escherichia coli NCIM-2256 after 20 hrs by two fold serial macrodilution technique; format: functional; conditions: NCIM-2256, 20 h; outline: as §1
[6] = tested on: Escherichia coli; test: Bactericidal activity against Escherichia coli NCIM-2256 after 72 hrs by two fold serial macrodilution technique; format: functional; conditions: NCIM-2256, 72 h; outline: as §2
[7] = tested on: Salmonella typhimurium; test: Antimicrobial activity against […] after 20 hrs by two fold serial macrodilution technique; format: functional, Salmonella enterica subsp. enterica serovar Typhimurium; conditions: Salmonella enterica; outline: as §1
[8] = tested on: Salmonella typhimurium; test: Bactericidal activity against […] after 72 hrs by two fold serial macrodilution technique; format: functional, Salmonella enterica subsp. enterica serovar Typhimurium; conditions: Salmonella enterica; outline: as §2
[9] = tested on: Candida albicans; test: Antimicrobial activity against Candida albicans NCIM-3471 after 20 hrs by two fold serial macrodilution technique; format: functional; conditions: NCIM-3471, 20 h
[10] = tested on: Candida albicans; test: Fungicidal activity against Candida albicans NCIM-3471 after 48 to 72 hrs by two fold serial macrodilution technique; format: functional; outline: as §2
[11] = tested on: Aspergillus flavus; test: Antimicrobial activity against Aspergillus flavus NCIM-539 after 20 hrs by two fold serial macrodilution technique; format: functional; conditions: NCIM-539, 20 h
[12] = tested on: Aspergillus flavus; test: Fungicidal activity against Aspergillus flavus NCIM-539 after 48 to 72 hrs by two fold serial macrodilution technique; format: functional; outline: as §2
[13] = tested on: Aspergillus niger; test: Antimicrobial activity against Aspergillus niger NCIM-1196 after 20 hrs by two fold serial macrodilution technique; format: functional; conditions: NCIM-1196, 20 h
[14] = tested on: Aspergillus niger; test: Fungicidal activity against Aspergillus niger NCIM-1196 after 48 to 72 hrs by two fold serial macrodilution technique; format: functional; outline: as §2
[15] = tested on: Cryptococcus neoformans; test: Antimicrobial activity against Cryptococcus neoformans NCIM-3378 after 20 hrs by two fold serial macrodilution technique; format: functional; conditions: NCIM-3378, 20 h
[16] = tested on: Cryptococcus neoformans; test: Fungicidal activity against Cryptococcus neoformans NCIM-3378 after 48 to 72 hrs by two fold serial macrodilution technique; format: functional; outline: as §2
[17] = tested on: HeLa; test: Cytotoxicity against human HeLa cells by SRB method; format: cell-based
Outline: (§3)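 SRB colorimetric growth assay. IC50, in µM, was the concentration inhibiting cell growth by 50% relative to untreated control cells. Runs were in triplicate in three independent experiments, with means reported. The positive control was doxorubicin.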

[18] = tested on: MCF7; test: Cytotoxicity against human MCF7 cells by SRB method; format: cell-based; outline: as §3

Compound | MIC [1] | MIC [3] | MIC [5] | MIC [7] | MIC [9] | MIC [11] | MIC [13] | MIC [15] | MBC [2] | MBC [4] | MBC [6] | MBC [8] | MFC [10] | MFC [12] | MFC [14] | MFC [16] | IC50 [17] | IC50 [18]
O=C1CSC(c2ccccc2)N1c1ccc(Cl)cc1O (configuration not stated) | 60 µg/mL (≈ 196 µM) | 25 µg/mL (≈ 81.8 µM) | 65 µg/mL (≈ 213 µM) | 55 µg/mL (≈ 180 µM) | 60 µg/mL (≈ 196 µM) | 80 µg/mL (≈ 262 µM) | 90 µg/mL (≈ 294 µM) | 70 µg/mL (≈ 229 µM) | 85 µg/mL (≈ 278 µM) | 40 µg/mL (≈ 131 µM) | 125 µg/mL (≈ 409 µM) | 120 µg/mL (≈ 392 µM) | 115 µg/mL (≈ 376 µM) | 115 µg/mL (≈ 376 µM) | 120 µg/mL (≈ 392 µM) | 125 µg/mL (≈ 409 µM) | 63.7 µM | 56.8 µM
O=C1CSC(c2ccc(Cl)cc2Cl)N1c1ccc(Cl)cc1O (configuration not stated) | 80 µg/mL (≈ 214 µM) | 90 µg/mL (≈ 240 µM) | 70 µg/mL (≈ 187 µM) | 75 µg/mL (≈ 200 µM) | 90 µg/mL (≈ 240 µM) | 85 µg/mL (≈ 227 µM) | 70 µg/mL (≈ 187 µM) | 100 µg/mL (≈ 267 µM) | 160 µg/mL (≈ 427 µM) | 160 µg/mL (≈ 427 µM) | 150 µg/mL (≈ 400 µM) | 155 µg/mL (≈ 414 µM) | 160 µg/mL (≈ 427 µM) | 140 µg/mL (≈ 374 µM) | 145 µg/mL (≈ 387 µM) | 150 µg/mL (≈ 400 µM) | 49.5 µM | 48.4 µM
O=C1CSC(c2ccccc2Cl)N1c1ccc(Cl)cc1O (configuration not stated) | 20 µg/mL (≈ 58.8 µM) | 35 µg/mL (≈ 103 µM) | 80 µg/mL (≈ 235 µM) | 65 µg/mL (≈ 191 µM) | 55 µg/mL (≈ 162 µM) | 35 µg/mL (≈ 103 µM) | 100 µg/mL (≈ 294 µM) | 90 µg/mL (≈ 265 µM) | 40 µg/mL (≈ 118 µM) | 55 µg/mL (≈ 162 µM) | 140 µg/mL (≈ 411 µM) | 135 µg/mL (≈ 397 µM) | 140 µg/mL (≈ 411 µM) | 50 µg/mL (≈ 147 µM) | 155 µg/mL (≈ 456 µM) | 135 µg/mL (≈ 397 µM) | 62.8 µM | 56.2 µM
COc1ccc(C2SCC(=O)N2c2ccc(Cl)cc2O)c(OC)c1 (configuration not stated) | 30 µg/mL (≈ 82 µM) | 15 µg/mL (≈ 41 µM) | 30 µg/mL (≈ 82 µM) | 35 µg/mL (≈ 95.7 µM) | 3 µg/mL (≈ 8.2 µM) | 10 µg/mL (≈ 27.3 µM) | 65 µg/mL (≈ 178 µM) | 70 µg/mL (≈ 191 µM) | 45 µg/mL (≈ 123 µM) | 25 µg/mL (≈ 68.3 µM) | 50 µg/mL (≈ 137 µM) | 45 µg/mL (≈ 123 µM) | 17.5 µg/mL (≈ 47.8 µM) | 15 µg/mL (≈ 41 µM) | 120 µg/mL (≈ 328 µM) | 120 µg/mL (≈ 328 µM) | 68.2 µM | 68.5 µM
O=C1CSC(c2cccc(F)c2)N1c1ccc(Cl)cc1O (configuration not stated) | 100 µg/mL (≈ 309 µM) | 80 µg/mL (≈ 247 µM) | 70 µg/mL (≈ 216 µM) | 90 µg/mL (≈ 278 µM) | 95 µg/mL (≈ 293 µM) | 90 µg/mL (≈ 278 µM) | 100 µg/mL (≈ 309 µM) | 85 µg/mL (≈ 263 µM) | 155 µg/mL (≈ 479 µM) | 160 µg/mL (≈ 494 µM) | 145 µg/mL (≈ 448 µM) | 155 µg/mL (≈ 479 µM) | 165 µg/mL (≈ 510 µM) | 140 µg/mL (≈ 432 µM) | 165 µg/mL (≈ 510 µM) | 140 µg/mL (≈ 432 µM) | 67.3 µM | 65.8 µM

More lines, main results first:

MIC [1] | MIC [3] | MIC [5] | MIC [7] | MIC [9] | MIC [11] | MIC [13] | MIC [15] | Compound | MBC [2] | MBC [4] | MBC [6] | MBC [8] | MFC [10] | MFC [12] | MFC [14] | MFC [16] | IC50 [17] | IC50 [18]
100 µg/mL (≈ 285 µM) | 85 µg/mL (≈ 242 µM) | 90 µg/mL (≈ 257 µM) | 80 µg/mL (≈ 228 µM) | 95 µg/mL (≈ 271 µM) | 75 µg/mL (≈ 214 µM) | 100 µg/mL (≈ 285 µM) | 90 µg/mL (≈ 257 µM) | O=C1CSC(c2ccc([N+](=O)[O-])cc2)N1c1ccc(Cl)cc1O (configuration not stated) | 140 µg/mL (≈ 399 µM) | 140 µg/mL (≈ 399 µM) | 155 µg/mL (≈ 442 µM) | 135 µg/mL (≈ 385 µM) | 155 µg/mL (≈ 442 µM) | 135 µg/mL (≈ 385 µM) | 160 µg/mL (≈ 456 µM) | 135 µg/mL (≈ 385 µM) | 52.2 µM | 41 µM
25 µg/mL (≈ 73.5 µM) | 20 µg/mL (≈ 58.8 µM) | 50 µg/mL (≈ 147 µM) | 65 µg/mL (≈ 191 µM) | 70 µg/mL (≈ 206 µM) | 90 µg/mL (≈ 265 µM) | 65 µg/mL (≈ 191 µM) | 95 µg/mL (≈ 279 µM) | O=C1CSC(c2ccc(Cl)cc2)N1c1ccc(Cl)cc1O (configuration not stated) | 45 µg/mL (≈ 132 µM) | 45 µg/mL (≈ 132 µM) | 165 µg/mL (≈ 485 µM) | 155 µg/mL (≈ 456 µM) | 160 µg/mL (≈ 470 µM) | 155 µg/mL (≈ 456 µM) | 165 µg/mL (≈ 485 µM) | 160 µg/mL (≈ 470 µM) | 64.4 µM | 56.2 µM
30 µg/mL (≈ 89.3 µM) | 30 µg/mL (≈ 89.3 µM) | 35 µg/mL (≈ 104 µM) | 25 µg/mL (≈ 74.4 µM) | 15 µg/mL (≈ 44.7 µM) | 15 µg/mL (≈ 44.7 µM) | 80 µg/mL (≈ 238 µM) | 65 µg/mL (≈ 194 µM) | COc1ccc(C2SCC(=O)N2c2ccc(Cl)cc2O)cc1 (configuration not stated) | 40 µg/mL (≈ 119 µM) | 40 µg/mL (≈ 119 µM) | 45 µg/mL (≈ 134 µM) | 110 µg/mL (≈ 328 µM) | 20 µg/mL (≈ 59.6 µM) | 20 µg/mL (≈ 59.6 µM) | 150 µg/mL (≈ 447 µM) | 155 µg/mL (≈ 462 µM) | 51.6 µM | 48.6 µM
55 µg/mL (≈ 170 µM) | 25 µg/mL (≈ 77.2 µM) | 70 µg/mL (≈ 216 µM) | 60 µg/mL (≈ 185 µM) | 65 µg/mL (≈ 201 µM) | 90 µg/mL (≈ 278 µM) | 50 µg/mL (≈ 154 µM) | 90 µg/mL (≈ 278 µM) | O=C1CSC(c2ccc(F)cc2)N1c1ccc(Cl)cc1O (configuration not stated) | 150 µg/mL (≈ 463 µM) | 45 µg/mL (≈ 139 µM) | 145 µg/mL (≈ 448 µM) | 140 µg/mL (≈ 432 µM) | 150 µg/mL (≈ 463 µM) | 140 µg/mL (≈ 432 µM) | 140 µg/mL (≈ 432 µM) | 145 µg/mL (≈ 448 µM) | 72.4 µM | 68.7 µM
